Compounds with a hit are over-represented: about 1.4% of the library has one in this group of screens.
SUMO Mot1 rescue = yeast Mot1-301 growth rescue at high temperature, primary screen, SUMOylation pathway inhibitor project, S. cerevisiae, ATP luminescence, 38.5C; growth rescue, % at 18.8 µM; AID 2716, 2010; S. cerevisiae Mot1-301 growth rescue; percent above DMSO median, 100 means doubled; 1% of 320,000 active;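 active = every valid replicate shows activation above 250% relative to neutral control wells; inactive = the rest, any valid replicate at or below 250%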
T cell HTS = modulators of CD8 T cell-vesicle binding, primary screen, mouse 2C CD8+ T cells, flow cytometry | 2C CD8+ T cell-vesicle binding; active compounds read low | 0.068% of 330,000 active | response (vesicle binding), % at 7 µM;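 active = response, share of CD8 T cells binding vesicles, and their 90th percentile fluorescence all below set limits, cut at about 80% in these data, passing the limit was not always enough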;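 also: values below 100% mean blocked vesicle binding to the CD8+ T cells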
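Test system: purified 2C TCR transgenic mouse naive CD8+ T cells. Probe or stimulus: QL9-peptide-loaded Drosophila micro-vesicles bearing Ld, ICAM-1 and B7-1. Incubation: binding step 1.5 h, 37 °C, antibody labelling 20 min, ice. Measured by: flow cytometry of vesicle-bound cells.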
JMJD2C inh = inhibitors of GASC-1 histone demethylase, primary screen, biochemical, fluorescence, DELFIA europium | inhibition, % at 2.35 µM | GST-JMJD2C(1-420) H3K9me3 demethylation | Lysine-specific demethylase 4C (Homo sapiens), Q9H3R0 | 0.069% of 330,000 active;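 active = more than half of a compound's replicate wells show inhibition beyond 50%, single wells judged on their own value; inconclusive = some, but no more than half, of replicates pass 50% inhibition; inactive = no replicate passes 50% inhibition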;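 also: signal counts dimethyl H3K9 product captured on neutravidin plate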
Target sequence (Q9H3R0 1-420 limits assumed): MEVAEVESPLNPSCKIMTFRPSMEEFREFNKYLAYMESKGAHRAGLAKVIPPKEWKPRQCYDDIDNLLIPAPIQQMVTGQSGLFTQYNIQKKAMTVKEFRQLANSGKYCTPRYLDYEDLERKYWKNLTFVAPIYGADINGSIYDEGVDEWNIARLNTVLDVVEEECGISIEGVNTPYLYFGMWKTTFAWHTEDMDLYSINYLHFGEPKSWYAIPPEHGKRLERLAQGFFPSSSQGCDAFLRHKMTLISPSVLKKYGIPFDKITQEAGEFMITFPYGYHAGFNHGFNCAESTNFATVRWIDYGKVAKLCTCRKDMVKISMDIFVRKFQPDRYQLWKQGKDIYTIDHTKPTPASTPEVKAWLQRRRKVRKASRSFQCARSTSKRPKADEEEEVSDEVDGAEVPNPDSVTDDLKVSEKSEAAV
HIF act = HIF pathway transcriptional activators, primary screen, cell-based, U2OS HRE-luciferase, luminescence; U2OS HRE-luciferase reporter; normalized: DMSO 0%, desferrioxamine 100%; activation, % at 7.5 µM (by protocol); 0.32% of 300,000 active;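 active = mean activation of at least 10% of the iron chelator positive control signal, with at least half of replicates also reaching 10%; inconclusive = mean and replicate majority disagree about reaching 10%; inactive = mean and most replicates under 10%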
Yeast Mot1 SUMO = growth restoration of Mot1-301 yeast on galactose, dose response, SUMO pathway inhibitor project, whole organism, S. cerevisiae, ATP luminescence, cherry-picked samples; shares compounds with SUMO Mot1 rescue; S. cerevisiae Mot1-301 galactose growth, 24 h; -100 = growth of slx-deleted rescue strain; growth activity, percent, % at 42 µM; 2,300 tested, under 10 active; AID 493004, 2010;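 active = Signal drops as the depositor expects, and the fitted half-maximal dose is no more than ten times the top valid tested dose; inconclusive = Poor fit, or a flat curve whose signal drops by 30% to 70%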;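 also: more negative values mean stronger growth rescue toward the control strain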
Each line names hits and unclear results; the compound was inactive in the other large screens (follow-up assays come after a bar, where shown).

CCOc1ncccc1-c1nc(-c2cccs2)no1	SUMO Mot1 rescue 916 | Yeast Mot1 SUMO inactive
Cc1ccc(C(=O)NCCNC(=O)c2ccc(C)nc2)cc1	none
CC(C)(CNC(=O)CCNC(=O)c1ccc(Br)cc1)N1CCOCC1	none
O=C1C=C(c2ccccc2)C(=O)N1Nc1ccccc1	none
CCCCc1nc2c(C)c(N)cnc2n1Cc1cccc([N+](=O)[O-])c1	none
O=C1OCc2cc(NS(=O)(=O)c3cccs3)ccc21	SUMO Mot1 rescue 411 | Yeast Mot1 SUMO inactive
Cc1cc(CNC(=O)C2CCC(=O)N(Cc3ccccc3F)C2)on1 (centres undefined)	SUMO Mot1 rescue 654 | Yeast Mot1 SUMO inactive
Cc1nc(CSc2nnc3scc(-c4ccccc4)n23)cs1	SUMO Mot1 rescue active | Yeast Mot1 SUMO inactive
CN1C(=O)CCC(CCC(=O)O)(c2ccccc2O)C1=O (centres undefined)	none
O=C(CSc1nnc2c(n1)[nH]c1ccccc12)Nc1cccc(S(=O)(=O)N2CCOCC2)c1	none
Cc1sc2ncnc(SCC(=O)N3CCCCC3)c2c1C	none
Cn1c(SCCN2CCCC2)nnc1C1CCN(S(=O)(=O)c2cccc(F)c2)CC1	none
CN(CCOc1ccc(Cl)cc1)CC(=O)Nc1ccc(OC(F)F)cc1	SUMO Mot1 rescue 403.4 | Yeast Mot1 SUMO inactive
CC(C)(C)c1ccc(-c2nc(C=O)c3ccccn23)cc1	SUMO Mot1 rescue 412 | Yeast Mot1 SUMO inactive
O=C(NCC1CCCN1S(=O)(=O)c1cccs1)C(=O)Nc1ccccc1 (centres undefined)	none
Cc1cc(S(=O)(=O)N2CCCC(N3CCOCC3)C2)c(C)cc1Cl (centres undefined)	SUMO Mot1 rescue 421.2 | Yeast Mot1 SUMO inactive
O=S(=O)(NCC1CCCN(Cc2ccccc2O)C1)c1cccc2cccnc12 (centres undefined)	SUMO Mot1 rescue 383.9 | Yeast Mot1 SUMO inactive
COc1ccc(C(=O)CC(=O)C(=O)Nc2ccc(C)c(Cl)c2)cc1	SUMO Mot1 rescue 918 | Yeast Mot1 SUMO inactive
COc1ccc(N2C(=O)CC(NCC#N)C2=O)cc1 (centres undefined)	none
CCOC(=O)Cc1nnc(NC(=O)c2ccccc2OC)s1	none
O=C(NNC(=O)c1csc(N2CCOCC2)n1)c1ccc(Cl)nc1	SUMO Mot1 rescue 452 | Yeast Mot1 SUMO inactive
O=C(O)c1cc([N+](=O)[O-])c(NCCC2=CCCCC2)c([N+](=O)[O-])c1	none
O=C(NC(CCl)c1ccccc1)c1ccc(Cl)cc1 (centres undefined)	none
CCC(C)C(NC(=O)OCc1ccccc1)C(=O)NC(Cc1ccc(O)cc1)C(=O)OC (centres undefined)	none
N#Cc1ccc(/C=C/C(=O)c2ccco2)cc1	SUMO Mot1 rescue 718 | Yeast Mot1 SUMO inactive
C=CC[C@H](CC(=O)NCCO)C(=O)N[C@@H](COC(=O)[C@H](CC=C)CC(=O)OC(C)(C)C)Cc1ccccc1	none (no result: HIF act)
O=S(=O)(NCc1ccc(Cl)cc1)c1cnc[nH]1	SUMO Mot1 rescue active | Yeast Mot1 SUMO inactive
O=C(c1cn(-c2ccccc2)nc1-c1cccs1)N1CCN(c2ccccc2)CC1	none
O=C(Nc1ccccc1C(=O)Nc1nnc(C(F)(F)F)s1)c1ccccc1Cl	none
O=C(CSc1ccc(Cl)cc1)NNC(=O)c1ccco1	none
O=C(c1ccccc1)c1cccs1	none
O=c1cc(CN2CCCCCC2)nc2sccn12	none
CCCCc1ccc(S(=O)(=O)NNC(=S)NCc2ccco2)cc1	SUMO Mot1 rescue 545 | Yeast Mot1 SUMO inactive
Cc1ccc(C(=O)NCCCNC(=O)c2ccc(C)nc2)cc1	SUMO Mot1 rescue 424 | Yeast Mot1 SUMO inactive
COc1ccc(C2=NOC(Cn3nc(-c4ccccc4C)cc3C(=O)O)C2)cc1 (centres undefined)	none (no result: HIF act)
COCCn1c(SCC(=O)NCc2cccs2)nnc1-c1ccc(OC)cc1	SUMO Mot1 rescue 916 | Yeast Mot1 SUMO inactive
O=C(Nc1ccc2nc(-c3ccc4nc[nH]c4c3)[nH]c2c1)c1cccs1	SUMO Mot1 rescue 465.2 | Yeast Mot1 SUMO inactive
O=C(NCc1ccccc1F)c1ccc2c(c1)OCO2	none
CCNCCNC(=O)c1c(O)c2c([nH]c1=O)CCCC2	SUMO Mot1 rescue active | Yeast Mot1 SUMO inactive
CCCC(=O)Oc1c(S(=O)(=O)c2ccc(C)cc2)c(C)nn1C(C)(C)C	SUMO Mot1 rescue 635.5 | Yeast Mot1 SUMO inactive
Nc1cc(Cl)ccc1N1CCOCC1	SUMO Mot1 rescue 465 | Yeast Mot1 SUMO inactive
COc1ccc(N(C(=O)c2ccncc2)S(=O)(=O)c2ccc(F)cc2)cc1	SUMO Mot1 rescue 451 | Yeast Mot1 SUMO inactive
Cc1ccc(C(NC(=O)c2ccccc2)C(Cl)Cl)cc1 (centres undefined)	none
Cc1cc(C)cc(OC(=O)CS(=O)c2ccc(C(F)(F)F)cc2[N+](=O)[O-])c1 (centres undefined)	SUMO Mot1 rescue 511 | Yeast Mot1 SUMO inactive
Nc1nnnn1CC(=O)N/N=C/c1cccs1	SUMO Mot1 rescue 627 | Yeast Mot1 SUMO inactive
COc1ccc(-c2cc(C(=O)Nc3cc(C)ccc3O)no2)cc1	SUMO Mot1 rescue 369.3 | Yeast Mot1 SUMO inactive
CCCCn1c(=O)[nH]c(=O)c2c1nc(COc1ccc(C#N)cc1)n2CCC	SUMO Mot1 rescue 404 | Yeast Mot1 SUMO inactive
O=C(NCc1ccco1)c1cc2cc(Br)ccc2o1	none
CCCn1c(=O)[nH]c(=O)c2c1nc(-c1ccc(C#N)cc1)n2CCOC	none
COc1ccc(N2C(=O)CC(NCc3cccs3)C2=O)cc1 (centres undefined)	SUMO Mot1 rescue 359 | Yeast Mot1 SUMO inactive
O=C(Nc1ccc(Cl)cc1F)C1CCN(S(=O)(=O)c2cccc3nonc23)CC1	none
COc1ccc2cc(C(=O)Nc3ccc(Cl)cc3)sc(=O)c2c1OC	SUMO Mot1 rescue 752 (no result: HIF act) | Yeast Mot1 SUMO inactive
CCOC(=O)c1sc(NC(=O)CSc2n[nH]c(-c3ccccc3)n2)c(C#N)c1C	SUMO Mot1 rescue 471.5 | Yeast Mot1 SUMO inactive
COc1cc(/C=N/NC(=O)c2cccc([N+](=O)[O-])c2)ccc1O	SUMO Mot1 rescue active | Yeast Mot1 SUMO inactive
CCCCc1ccc(NC(=S)NCc2cccs2)cc1	SUMO Mot1 rescue 572.8 | Yeast Mot1 SUMO inactive
COc1ccc(S(=O)(=O)NCc2ccc(C(=O)O)cc2)cc1	none

High-throughput results from PubChem.
